# Assay results: ChEMBL document CHEMBL3352597, “Heck products of parthenolide and melampomagnolide-B as anticancer modulators that modify cell cycle progression” (Eur J Med Chem, 2014)
# Experiments:
# Assay type in all cases: functional
# [1] = tested on: CCRF-CEM; experiment: Anticancer activity against human CCRF-CEM cells
# In short: (§1)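 NCI 60 human cancer cell line panel, multiple-dose testing at five concentrations (10^-4, 10^-5, 10^-6, 10^-7 and 10^-8 M). Dose-response curves plot cytotoxic effect against log10 of drug concentration for each cell line. GI50 is the molar concentration giving 50% growth inhibition; LC50 is the concentration killing 50% of cells.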
# [2] = tested on: K562; experiment: Anticancer activity against human K562 cells; in short: as §1
# [3] = Anticancer activity against human MOLT4 cells; in short: as §1
# [4] = Anticancer activity against human RPMI8226 cells; in short: as §1
# [5] = tested on: SR; experiment: Anticancer activity against human SR cells
# In short: (§2)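 NCI 60 human tumour cell line screen. A single-concentration pre-screen was run at 10^-5 M. Compounds selected from it were then tested at five concentrations, 10^-4 to 10^-8 M. Dose-response curves plotted cytotoxic effect against log10 of the drug concentration for each cell line. GI50 is the molar concentration giving 50% growth inhibition, and LC50 the concentration killing 50% of cells.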
# [6] = tested on: A549; experiment: Anticancer activity against human A549 cells; in short: as §1
# [7] = tested on: HOP-62; experiment: Anticancer activity against human HOP62 cells; in short: as §1
# [8] = tested on: NCI-H226; experiment: Anticancer activity against human NCI-H226 cells; in short: as §1
# [9] = tested on: NCI-H23; experiment: Anticancer activity against human NCI-H23 cells; in short: as §1
# [10] = tested on: NCI-H322M; experiment: Anticancer activity against human NCI-H322M cells after 48 hrs; in short: as §1
# [11] = tested on: NCI-H460; experiment: Anticancer activity against human NCI-H460 cells; in short: as §1
# [12] = Anticancer activity against human HCC2998 cells; in short: as §1
# [13] = Anticancer activity against human HCT116 cells; in short: as §1
# [14] = Anticancer activity against human HCT15 cells; in short: as §1
# [15] = tested on: HT-29; experiment: Anticancer activity against human HT-29 cells; in short: as §1
# [16] = tested on: KM12; experiment: Anticancer activity against human KM12 cells; in short: as §1
# [17] = tested on: SW-620; experiment: Anticancer activity against human SW620 cells; in short: as §2
# [18] = tested on: SF-268; experiment: Anticancer activity against human SF268 cells; in short: as §1
# [19] = Anticancer activity against human SF539 cells; in short: as §1
# [20] = tested on: SNB-19; experiment: Anticancer activity against human SNB19 cells; in short: as §1
# [21] = tested on: SNB-75; experiment: Anticancer activity against human SNB75 cells; in short: as §2
# [22] = tested on: U-251; experiment: Anticancer activity against human U251 cells; in short: as §2
# [23] = Anticancer activity against human LOXIMVI cells; conditions: LOX IMVI; in short: as §1
# [24] = tested on: Malme-3M; experiment: Anticancer activity against human MALME-3M cells; in short: as §1
# [25] = tested on: M14; experiment: Anticancer activity against human M14 cells; in short: as §1
# [26] = tested on: MDA-MB-435; experiment: Anticancer activity against human MDA-MB-435 cells; in short: as §1
# [27] = read-out: LC50 (the source's name)
structure (smiles),measurement,setting,value
C/C1=C\CC[C@@]2(C)O[C@@H]2[C@H]2OC(=O)/C(=C/c3ccsc3)[C@@H]2CC1,GI50,[1],19.1 µM
same,CC50,[1]; [27],> 100 µM
same,GI50,[2],25.2 µM
same,CC50,[2]; [27],> 100 µM
same,GI50,[3]; MOLT-4,25.7 µM
same,CC50,"[3]; MOLT-4, read-out: LC50 (the source's name)",> 100 µM
same,GI50,[4]; RPMI-8226,19.7 µM
same,CC50,"[4]; RPMI-8226, read-out: LC50 (the source's name)",> 100 µM
same,GI50,[5],20.7 µM
same,CC50,[5]; [27],> 100 µM
same,GI50,[6],29.8 µM
same,CC50,[6]; [27],> 100 µM
same,GI50,[7],35.8 µM
same,CC50,[7]; [27],> 100 µM
same,GI50,[8],30.2 µM
same,CC50,[8]; [27],> 100 µM
same,GI50,[9],23 µM
same,CC50,[9]; [27],> 100 µM
same,GI50,[10],44.7 µM
same,CC50,[10]; [27],> 100 µM
same,GI50,[11],29.3 µM
same,CC50,[11]; [27],> 100 µM
same,GI50,[12]; HCC 2998,33.8 µM
same,CC50,"[12]; HCC 2998, read-out: LC50 (the source's name)",> 100 µM
same,GI50,[13]; HCT-116,28.3 µM
same,CC50,"[13]; HCT-116, read-out: LC50 (the source's name)",> 100 µM
same,GI50,[14]; HCT-15,22.6 µM
same,CC50,"[14]; HCT-15, read-out: LC50 (the source's name)",> 100 µM
same,GI50,[15],27 µM
same,CC50,[15]; [27],> 100 µM
same,GI50,[16],20.4 µM
same,CC50,[16]; [27],86.7 µM
same,GI50,[17],22.9 µM
same,CC50,[17]; [27],> 100 µM
same,GI50,[18],21.3 µM
same,CC50,[18]; [27],> 100 µM
same,GI50,[19]; SF-539,16.1 µM
same,CC50,"[19]; SF-539, read-out: LC50 (the source's name)",62.2 µM
same,GI50,[20],47.6 µM
same,CC50,[20]; [27],> 100 µM
same,GI50,[21],21.5 µM
same,CC50,[21]; [27],> 100 µM
same,GI50,[22],21.7 µM
same,CC50,[22]; [27],> 100 µM
same,GI50,[23],18 µM
same,CC50,[23]; [27],71.2 µM
same,GI50,[24],22.5 µM
same,CC50,[24]; [27],> 100 µM
same,GI50,[25],20.5 µM
same,CC50,[25]; [27],> 100 µM
same,GI50,[26],18.3 µM
same,CC50,[26]; [27],> 100 µM
